Here are results for 15 compounds from ChEMBL document CHEMBL1139374, “Multivalent scaffolds for affinity maturation of small molecule cell surface binders and their application to prostate tumor targeting” (J Med Chem, 2009).

Active and inactive are the calls of the source. The rule behind the calls is not given here.

Experiment [1] deals with T1, Glutamate carboxypeptidase 2 (Homo sapiens, UniProt Q04609). Nature of the experiment: Binding affinity to PSMA in human LNCaP cells assessed as cell surface binding in phosphate-buffered saline buffer. The experiment is classed as cell-based. A digest of the protocol:
(§1)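 Live-cell homologous competition; cells grown in RPMI 1640 with 10% FBS at 37°C and 5% CO2. Cells washed twice in ice-cold TBS pH 7.4, then held 20 min at 4°C with 0.02 MBq 99mTc-labeled tracer, with or without test compound, in TBS, PBS or 100% calf serum. Washed three times in TBS, gamma-counted, affinity taken from curve fit; mean ± S.D.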

The target of experiment [2] is T1, Glutamate carboxypeptidase 2. Nature of the experiment: Binding affinity to PSMA in human LNCaP cells assessed as cell surface binding in presence of 100% calf serum. The experiment is classed as cell-based. The gist of the method: as §1
Experiment [3] shares this target. Nature of the experiment: Binding affinity to PSMA in human PC3 cells assessed as cell surface binding in Tris-buffered saline buffer. In kind it is cell-based. As to conditions: for Activity: PC-3. The gist of the method: (§2)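 Cells washed twice in ice-cold TBS pH 7.4, then held 20 min at 4°C with 0.02 MBq 99mTc-labeled tracer, with or without test compound, in TBS, PBS or 100% calf serum. Washed three times in TBS, gamma-counted, affinity taken from curve fit; mean ± S.D.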

Experiment [4] shares this target. Briefly: Binding affinity to PSMA in human LNCaP cells assessed as cell surface binding in Tris-buffered saline buffer. The experiment is classed as cell-based. The gist of the method:
as §2

For experiment [5] the target is unchanged. Briefly: Binding affinity to PSMA in human PC3 cells assessed as cell surface binding in phosphate-buffered saline buffer. In kind it is cell-based. The gist of the method: as §1
The target is the same in experiment [6]. Nature of the experiment: Binding affinity to PSMA in living human LNCaP cells assessed as cell surface binding at 2 uM in presence of 100% calf serum by NIR fluorescence imaging. In kind it is cell-based. A digest of the protocol: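 Exponentially growing LNCaP cells at 75% confluence on glass coverslips, exposed to 2 μM compound in 0.2 mL 100% calf serum for 20 min at room temperature. Washed three times in serum, fixed in 2% paraformaldehyde 10 min, permeabilized with PBS-0.1% Tween-20 and mounted. Phase-contrast and NIR images taken on a four-channel NIR fluorescence microscope at identical exposure and normalization.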
Target sequence in this assay (Q04609 whole entry, looked up): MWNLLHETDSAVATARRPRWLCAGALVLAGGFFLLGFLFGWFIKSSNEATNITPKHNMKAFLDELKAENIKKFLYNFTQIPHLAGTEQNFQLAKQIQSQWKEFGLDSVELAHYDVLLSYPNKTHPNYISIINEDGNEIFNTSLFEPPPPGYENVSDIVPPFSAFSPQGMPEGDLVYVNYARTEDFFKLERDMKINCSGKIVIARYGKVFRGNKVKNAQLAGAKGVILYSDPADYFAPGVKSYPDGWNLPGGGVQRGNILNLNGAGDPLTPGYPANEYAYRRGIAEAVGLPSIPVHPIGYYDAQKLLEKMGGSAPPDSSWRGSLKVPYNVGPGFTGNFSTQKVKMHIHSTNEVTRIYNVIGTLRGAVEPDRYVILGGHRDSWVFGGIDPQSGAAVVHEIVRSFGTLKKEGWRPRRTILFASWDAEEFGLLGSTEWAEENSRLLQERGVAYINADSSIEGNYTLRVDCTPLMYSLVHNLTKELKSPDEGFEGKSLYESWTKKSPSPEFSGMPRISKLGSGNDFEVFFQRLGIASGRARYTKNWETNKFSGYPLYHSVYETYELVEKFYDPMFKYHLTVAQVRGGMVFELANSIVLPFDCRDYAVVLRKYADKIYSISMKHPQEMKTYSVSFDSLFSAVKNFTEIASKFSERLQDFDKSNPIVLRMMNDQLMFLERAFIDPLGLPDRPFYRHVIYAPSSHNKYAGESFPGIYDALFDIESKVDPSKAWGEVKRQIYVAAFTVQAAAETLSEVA

Experiment [7] has the same target. Nature of the experiment: Binding affinity to PSMA in human PC3 cells assessed as cell surface binding in presence of 100% calf serum. In kind it is cell-based, PC-3. The gist of the method:
as §1
Target sequence in this assay (Q04609 whole entry): as the sequence (Q04609 whole entry, looked up) above

For the compound `CC1(C)C(/C=C/C2=C(Oc3ccc(S(=O)(=O)O)cc3)C(=C/C=C3/N(CCCCS(=O)(=O)O)c4ccc(S(=O)(=O)O)cc4C3(C)C)/CCC2)=[N+](CCCCCC(=O)NCCCCCC(=O)NC23CC4(CCC=O)CC(CCC=O)(CC(CCC(=O)N[C@@H](CCP(=O)(O)CC(CCC(=O)O)C(=O)O)C(=O)O)(C4)C2)C3)c2ccc(S(=O)(=O)[O-])cc21` (stereo partly specified), the outcome in experiment [1] and in experiment [2] was inactive.

Take `NC12CC3(CCC(=O)O)CC(CCC(=O)O)(C1)CC(CCC(=O)O)(C2)C3`: the outcome in experiment [3], in experiment [4], in experiment [1] and in experiment [5] (PC-3) was inactive.

Take `CC1(C)C(/C=C/C2=C(Oc3ccc(S(=O)(=O)[O-])cc3)C(=C/C=C3/Nc4ccccc4C3(C)C)/CCC2)=[N+](CCCCCC(=O)NC23CC4(CCC(=O)N[C@@H](CCP(=O)(O)CC(CCC(=O)O)C(=O)O)C(=O)O)CC(CCC(=O)N[C@@H](CCP(=O)(O)CC(CCC(=O)O)C(=O)O)C(=O)O)(CC(CCC(=O)N[C@@H](CCP(=O)(O)CC(CCC(=O)O)C(=O)O)C(=O)O)(C4)C2)C3)c2ccccc21` (stereo partly specified): the Kd in experiment [4] is 0.2 nM; in experiment [1], 0.3 nM; in experiment [2], 0.3 nM. Besides, the Activity in experiment [6] worked out at 100%.

Regarding `CC1(C)C(/C=C/C2=C(Oc3ccc(S(=O)(=O)O)cc3)C(=C/C=C3/N(CCCCS(=O)(=O)O)c4ccc(S(=O)(=O)O)cc4C3(C)C)/CCC2)=[N+](CCCCCC(=O)O)c2ccc(S(=O)(=O)[O-])cc21`, the result in experiment [3] and in experiment [4] was inactive.

With `CC1(C)C(/C=C/C2=C(Oc3ccc(S(=O)(=O)O)cc3)C(=C/C=C3/N(CCCCS(=O)(=O)O)c4ccc(S(=O)(=O)O)cc4C3(C)C)/CCC2)=[N+](CCCCCC(=O)NCCCCCC(=O)NC23CC4(CCC(=O)O)CC(CCC(=O)O)(CC(CCC(=O)O)(C4)C2)C3)c2ccc(S(=O)(=O)[O-])cc21`, the outcome in experiment [3] and in experiment [4] was inactive.

`CC(C)(C)OC(=O)NC12CC3(CCC(=O)N[C@@H](CCP(=O)(O)CC(CCC(=O)O)C(=O)O)C(=O)O)CC(CCC(=O)N[C@@H](CCP(=O)(O)CC(CCC(=O)O)C(=O)O)C(=O)O)(CC(CCC(=O)N[C@@H](CCP(=O)(O)CC(CCC(=O)O)C(=O)O)C(=O)O)(C3)C1)C2` (stereo partly specified): the Kd in experiment [3] is 0.2 nM; in experiment [4], 0.6 nM; in experiment [1], 0.8 nM; in experiment [5], 0.3 nM; in experiment [7] it was 0.6 nM. Moreover, the Activity in experiment [2] stood at 0.9 nM.

Turning to `CC1(C)C(/C=C/C2=C(Oc3ccc(S(=O)(=O)[O-])cc3)C(=C/C=C3/N(CCCCS(=O)(=O)O)c4ccccc4C3(C)C)/CCC2)=[N+](CCCCCC(=O)O)c2ccccc21`, the outcome in experiment [3] and in experiment [4] was inactive. The Activity in experiment [6] stood at 100%.

For the compound `CC(C)(C)OC(=O)NCCCCCC(=O)NC12CC3(CCC(=O)N[C@@H](CCP(=O)(O)CC(CCC(=O)O)C(=O)O)C(=O)O)CC(CCC(=O)N[C@@H](CCP(=O)(O)CC(CCC(=O)O)C(=O)O)C(=O)O)(CC(CCC(=O)N[C@@H](CCP(=O)(O)CC(CCC(=O)O)C(=O)O)C(=O)O)(C3)C1)C2` (stereo partly specified), the Kd in experiment [4] came to 0.4 nM; in experiment [1], 0.5 nM; in experiment [2], 0.7 nM.

Take `CC1(C)C(/C=C/C2=C(Oc3ccc(S(=O)(=O)[O-])cc3)C(=C/C=C3\N(CCCCS(=O)(=O)O)c4ccccc4C3(C)C)/CCC2)=[N+](CCCCCC(=O)NC23CC4(CCC(=O)O)CC(CCC(=O)O)(CC(CCC(=O)O)(C4)C2)C3)c2ccccc21`: the outcome in experiment [3] and in experiment [4] was inactive.

Turning to `CC1(C)C(/C=C/C2=C(Oc3ccc(S(=O)(=O)O)cc3)C(=C/C=C3/N(CCCCS(=O)(=O)O)c4ccc(S(=O)(=O)[O-])cc4C3(C)C)/CCC2)=[N+](CCCCCC(=O)NCCCCCC(=O)NC23CC4(CCC=O)CC(CCC(=O)N[C@@H](CCP(=O)(O)CC(CCC(=O)O)C(=O)O)C(=O)O)(CC(CCC(=O)N[C@@H](CCP(=O)(O)CC(CCC(=O)O)C(=O)O)C(=O)O)(C4)C2)C3)c2ccc(S(=O)(=O)O)cc21` (stereo partly specified), the values for the Kd in experiment [4], in experiment [1] and in experiment [2] were 1.3 nM, 1.9 nM and 1.7 nM, respectively.

With `CC1(C)C(/C=C/C2=C(Oc3ccc(S(=O)(=O)O)cc3)C(=C/C=C3/N(CCCCS(=O)(=O)O)c4ccc(S(=O)(=O)O)cc4C3(C)C)/CCC2)=[N+](CCCCCC(=O)N[C@@H](CCP(=O)(O)CC(CCC(=O)O)C(=O)O)C(=O)O)c2ccc(S(=O)(=O)[O-])cc21` (stereo partly specified), the outcome in experiment [1] and in experiment [2] was inactive.

On to `CC1(C)C(/C=C/C2=C(Oc3ccc(S(=O)(=O)O)cc3)C(=C/C=C3/N(CCCCS(=O)(=O)O)c4ccc(S(=O)(=O)O)cc4C3(C)C)/CCC2)=[N+](CCCCCC(=O)NCCCCCC(=O)NC23CC4(CCC(=O)N[C@@H](CCP(=O)(O)CC(CCC(=O)O)C(=O)O)C(=O)O)CC(CCC(=O)N[C@@H](CCP(=O)(O)CC(CCC(=O)O)C(=O)O)C(=O)O)(CC(CCC(=O)N[C@@H](CCP(=O)(O)CC(CCC(=O)O)C(=O)O)C(=O)O)(C4)C2)C3)c2ccc(S(=O)(=O)[O-])cc21` (stereo partly specified), for which the equilibrium dissociation constant (Kd) in experiment [4] and in experiment [1] was 0.5 nM each time. Moreover, the Activity in experiment [2] worked out at 0.4 nM.

Regarding `CC1(C)C(/C=C/C2=C(Oc3ccc(S(=O)(=O)O)cc3)C(=C/C=C3/N(CCCCS(=O)(=O)O)c4ccc(S(=O)(=O)[O-])cc4C3(C)C)/CCC2)=[N+](CCCCCC(=O)NCCCCCC(=O)NC23CC4(CCC=O)CC(CCC=O)(CC(CCC(=O)N[C@@H](CCP(=O)(O)CC(CCC(=O)O)C(=O)O)C(=O)O)(C4)C2)C3)c2ccc(S(=O)(=O)O)cc21` (stereo partly specified), in experiment [4], the Kd was 5.4 nM.

With `CC1(C)C(C=CC2=C(Oc3ccc(S(=O)(=O)O)cc3)/C(=C/C=C3/N(CCCCCC(=O)N[C@@H](CCP(=O)(O)CC(CCC(=O)O)C(=O)O)C(=O)O)c4ccc(S(=O)(=O)[O-])cc4C3(C)C)CCC2)=[N+](CCCCS(=O)(=O)O)c2ccc(S(=O)(=O)O)cc21` (stereo partly specified), the Kd in experiment [4] amounted to 3.6 nM.

Turning to `N[C@@H](CCP(=O)(O)CC(CCC(=O)O)C(=O)O)C(=O)O` (stereo partly specified), in experiment [4], the Kd came out at 10.5 nM. The outcome in experiment [1] and in experiment [2] was inactive.
